From article PMC7839861 (Journal for Immunotherapy of Cancer, 2021)

Tested on: MC38 tumors
Assay: Transcriptional
Type: in vivo, mouse
Conditions: 2 mg/kg ip Q3D x3
Summary of the method: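 hCD137 C57BL/6J mice bearing sc MC38 tumors (1 x 10^6 cells) were randomized at about 240 mm3. Groups received vehicle, 15 mg/kg test compound or 15 mg/kg enantiomeric non-binding control iv, or 2 mg/kg anti-CD137 agonist antibody ip, Q3D for 3 doses. Tumors were harvested 1 hr after the last dose. RNA (100 ng/tumor) was profiled on the nCounter mouse PanCancer IO 360 panel, and FFPE sections were stained for mouse CD8 with HRP detection.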

B1: anti-CD137 agonist antibody: anti-CD137 agonist antibody, a commercially available urelumab analog (antibody, V domains shown)
VH: QVQLQQWGAGLLKPSETLSLTCAVYGGSFSGYYWSWIRQSPEKGLEWIGEINHGGYVTYNPSLESRVTISVDTSKNQFSLKLSSVTAADTAVYYCARDYGPGNYDWYFDLWGRGTLVTVSS
VL: EIVLTQSPATLSLSPGERATLSCRASQSVSSYLAWYQQKPGQAPRLLIYDASNRATGIPARFSGSGSGTDFTLTISSLEPEDFAVYYCQQRSNWPPALTFGGGTKVEIK
- T cell infiltration of tumors, histological analysis (CD8 IHC): notably increased
